Test results published in ChEMBL document CHEMBL2413060, “Synthesis, biological evaluation and molecular docking studies of some pyrimidine derivatives” (2013).

Legend:
Format in all cases: functional
RPMI-8226 [1] = assay: Cytotoxicity against human RPMI8226 cells
Procedure, shortened: (§1)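 Five-dose in vitro screen on the full sixty human tumour cell line panel. Three response parameters derived per cell line: GI50, TGI and LC50, given in μM.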

SK-OV-3 [2] = assay: Cytotoxicity against human SKOV3 cells; procedure, shortened: as §1
UACC-257 = assay: Cytotoxicity against human UACC257 cells
Procedure, shortened: (§2)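 Five-dose in vitro screen across the full sixty-cell human tumour line panel. Three response parameters were derived from the dose-response data: GI50, TGI and LC50, expressed in μM/l.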

Hs-578T = assay: Cytotoxicity against human Hs578T cells assessed as growth inhibition at 10 uM; conditions: read-out: GI
A549 = assay: Cytotoxicity against human A549/ATCC cells
CAKI-1 [3] = assay: Cytotoxicity against human Caki1 cells
SF-295 = assay: Cytotoxicity against human SF295 cells assessed as growth inhibition at 10 uM; conditions: read-out: GI
Procedure, shortened: (§3)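 Single-dose screen on human tumour cell lines. Growth of treated cells is expressed as percent of untreated growth, plotted as a mean graph, and reported as percent growth inhibition.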

Pseudomonas aeruginosa = assay: Antibacterial activity against Pseudomonas aeruginosa ATCC 9027 assessed as diameter of inhibition zone at 1 mg/ml after 24 hrs by cup diffusion method (reference value: 16 mm); conditions: ATCC 9027, 24 h, read-out: DIZ
SK-OV-3 [4] = assay: Cytotoxicity against human SKOV3 cells assessed as growth inhibition at 10 uM; conditions: read-out: GI; procedure, shortened: as §3
NCI-H322M = assay: Cytotoxicity against human NCI-H322M cells; procedure, shortened: as §1
IGROV-1 = assay: Cytotoxicity against human IGROV1 cells assessed as growth inhibition at 10 uM; conditions: read-out: GI
MDA-MB-435 = assay: Cytotoxicity against human MDA-MB-435 cells; procedure, shortened: as §1
MCF7 = assay: Cytotoxicity against human MCF7 cells assessed as growth inhibition at 10 uM; conditions: read-out: GI; procedure, shortened: as §3
HCC 2998 = assay: Cytotoxicity against human HCC2998 cells
SNB-75 = assay: Cytotoxicity against human SNB75 cells; procedure, shortened: as §1
LOX IMVI = assay: Cytotoxicity against human LOXIMVI cells
PC-3 = assay: Cytotoxicity against human PC3 cells; procedure, shortened: as §1
MDA-MB-468 = assay: Cytotoxicity against human MDA-MB-468 cells assessed as growth inhibition at 10 uM; conditions: read-out: GI; procedure, shortened: as §3
786-0 = assay: Cytotoxicity against human 786-0 cells
Staphylococcus aureus = assay: Antibacterial activity against Staphylococcus aureus ATCC 6538P assessed as diameter of inhibition zone at 1 mg/ml after 24 hrs by cup diffusion method (reference value: 15 mm); conditions: read-out: DIZ
RPMI-8226 [5] = assay: Cytotoxicity against human RPMI8226 cells assessed as growth inhibition at 10 uM; conditions: read-out: GI; procedure, shortened: as §3
OVCAR-3 = assay: Cytotoxicity against human OVCAR3 cells; procedure, shortened: as §1
OVCAR-4 = assay: Cytotoxicity against human OVCAR4 cells; procedure, shortened: as §1
MDA-MB-231 = assay: Cytotoxicity against human MDA-MB-231 cells; procedure, shortened: as §1
HCT-116 = assay: Cytotoxicity against human HCT116 cells
RXF 393 = assay: Cytotoxicity against human RXF393 cells assessed as growth inhibition at 10 uM; conditions: read-out: GI; procedure, shortened: as §3
SF-539 = assay: Cytotoxicity against human SF539 cells; procedure, shortened: as §1
SN12C = assay: Cytotoxicity against human SN12C cells; procedure, shortened: as §1
SR = assay: Cytotoxicity against human SR cells; procedure, shortened: as §1
TK-10 = assay: Cytotoxicity against human TK10 cells; procedure, shortened: as §2
HL-60(TB) = assay: Cytotoxicity against human HL-60(TB) cells
Procedure, shortened: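 Run in the sixty human tumour cell line panel. The primary screen reports percent growth of treated cells, expressed as percentage growth inhibition. Compounds meeting the threshold inhibition criteria go on to the full-panel 5-dose assay, which gives three response parameters (GI50, TGI, LC50) in μM.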

HCT-15 = assay: Cytotoxicity against human HCT15 cells
A498 = assay: Cytotoxicity against human A498 cells
NCI-H23 = assay: Cytotoxicity against human NCI-H23 cells; procedure, shortened: as §1
BT-549 = assay: Cytotoxicity against human BT549 cells assessed as growth inhibition at 10 uM; conditions: read-out: GI
HOP-92 = assay: Cytotoxicity against human HOP92 cells
CAKI-1 [6] = assay: Cytotoxicity against human Caki1 cells assessed as growth inhibition at 10 uM; conditions: read-out: GI
ACHN = assay: Cytotoxicity against human ACHN cells assessed as growth inhibition at 10 uM; conditions: read-out: GI
[7] = read-out: LC50 (the source's name)

N#Cc1c(-c2ccccc2)nc(SCC2CO2)nc1N1CCOCC1 (stereo not drawn)
GI50 (RPMI-8226 [1]): 14.1 µM
TGI (RPMI-8226 [1]): 91.8 µM
CC50 (RPMI-8226 [1]; [7]): > 100 µM
GI50 (SK-OV-3 [2]): 14.1 µM
TGI (SK-OV-3 [2]): 75.2 µM
CC50 (SK-OV-3 [2]; [7]): > 100 µM
GI50 (UACC-257): 50.7 µM
TGI (UACC-257): > 100 µM
CC50 (UACC-257; [7]): > 100 µM
inhibition of growth at 10 µM (Hs-578T): 50%
GI50 (A549): 27.9 µM
TGI (A549): > 100 µM
CC50 (A549; [7]): > 100 µM
GI50 (CAKI-1 [3]): 0.635 µM
TGI (CAKI-1 [3]): 31.4 µM
CC50 (CAKI-1 [3]; [7]): > 100 µM
inhibition of growth at 10 µM (SF-295): 90.9%
zone of inhibition at 1000 µg/mL (Pseudomonas aeruginosa): 17 mm
inhibition of growth at 10 µM (SK-OV-3 [4]): 71.9%
GI50 (NCI-H322M): 8.31 µM
TGI (NCI-H322M): > 100 µM
CC50 (NCI-H322M; [7]): > 100 µM
inhibition of growth at 10 µM (IGROV-1): 61.9%
GI50 (MDA-MB-435): 6.71 µM
TGI (MDA-MB-435): > 100 µM
CC50 (MDA-MB-435; [7]): > 100 µM
inhibition of growth at 10 µM (MCF7): 55.2%
GI50 (HCC 2998): 0.253 µM
TGI (HCC 2998): 18.2 µM
CC50 (HCC 2998; [7]): > 100 µM
GI50 (SNB-75): 2.15 µM
TGI (SNB-75): 68.2 µM
CC50 (SNB-75; [7]): > 100 µM
GI50 (LOX IMVI): 6.48 µM
TGI (LOX IMVI): > 100 µM
CC50 (LOX IMVI; [7]): > 100 µM
GI50 (PC-3): 22.1 µM
TGI (PC-3): > 100 µM
CC50 (PC-3; [7]): > 100 µM
inhibition of growth at 10 µM (MDA-MB-468): 44.1%
GI50 (786-0): 2.7 µM
TGI (786-0): 21.3 µM
CC50 (786-0; [7]): > 100 µM
zone of inhibition at 1000 µg/mL (Staphylococcus aureus): 15 mm
inhibition of growth at 10 µM (RPMI-8226 [5]): 52.1%
GI50 (OVCAR-3): 4.19 µM
TGI (OVCAR-3): 47.8 µM
CC50 (OVCAR-3; [7]): > 100 µM
GI50 (OVCAR-4): 85.1 µM
TGI (OVCAR-4): > 100 µM
CC50 (OVCAR-4; [7]): > 100 µM
GI50 (MDA-MB-231): 10 µM
TGI (MDA-MB-231): > 100 µM
CC50 (MDA-MB-231; [7]): > 100 µM
GI50 (HCT-116): 18.4 µM
TGI (HCT-116): > 100 µM
CC50 (HCT-116; [7]): > 100 µM
inhibition of growth at 10 µM (RXF 393): 68.5%
GI50 (SF-539): 19.8 µM
TGI (SF-539): > 100 µM
CC50 (SF-539; [7]): > 100 µM
GI50 (SN12C): 16.4 µM
TGI (SN12C): > 100 µM
CC50 (SN12C; [7]): > 100 µM
GI50 (SR): 33.3 µM
TGI (SR): > 100 µM
CC50 (SR; [7]): > 100 µM
GI50 (TK-10): 4.63 µM
TGI (TK-10): > 100 µM
CC50 (TK-10; [7]): > 100 µM
GI50 (HL-60(TB)): 34.1 µM
TGI (HL-60(TB)): > 100 µM
CC50 (HL-60(TB); [7]): > 100 µM
GI50 (HCT-15): 4.06 µM
TGI (HCT-15): > 100 µM
CC50 (HCT-15; [7]): > 100 µM
GI50 (A498): 1.06 µM
TGI (A498): 5.28 µM
CC50 (A498; [7]): > 100 µM
GI50 (NCI-H23): 4.48 µM
TGI (NCI-H23): > 100 µM
CC50 (NCI-H23; [7]): > 100 µM
inhibition of growth at 10 µM (BT-549): 88.6%
GI50 (HOP-92): 2.44 µM
TGI (HOP-92): 8.7 µM
CC50 (HOP-92; [7]): > 100 µM
inhibition of growth at 10 µM (CAKI-1 [6]): 61.4%
inhibition of growth at 10 µM (ACHN): 40.8%
